Laboratory results taken from ChEMBL document CHEMBL3853338 (Bioorg Med Chem Lett, 2016).
The source made the active and inactive calls. No cut-off for these calls is given here.

Legend:
[1] = Drug level in mouse brain assessed as compound level in soluble tissue fraction at 10 uM after 1 hr by LC-MS/MS analysis; type: ADME, tissue-based
Method in brief: (§1)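 Compound at 10 µM incubated 1 h at 37 °C with homogenized mouse brain tissue in HBSS (1% final DMSO); after centrifugation, percent of compound in insoluble tissue fraction and soluble supernatant determined by LC–MS/MS.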

[2] = AUC in Sprague-Dawley rat plasma at 10 mg/kg, iv after 30 to 180 mins by LC-MS/MS analysis; type: ADME, organism-based; conditions: in vivo
Method in brief: (§2)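 Healthy male Sprague Dawley rats, n = 3 per time point, given 10 mg/kg IV; brain and plasma sampled at 30, 90 and 180 min post dose; drug levels by LC–MS/MS (plasma ng/ml, brain ng/g). AUC summed from straight-line segments joining the three time points.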

[3] = Drug level in Sprague-Dawley rat brain at 10 mg/kg, iv after 90 mins by LC-MS/MS analysis; type: ADME, organism-based; conditions: read-out: Drug uptake; method in brief: as §2
[4] = Plasma concentration in Sprague-Dawley rat plasma at 10 mg/kg, iv after 180 mins by LC-MS/MS analysis; type: ADME, organism-based; method in brief: as §2
[5] = Drug level in Sprague-Dawley rat brain at 10 mg/kg, iv after 180 mins by LC-MS/MS analysis; type: ADME, organism-based; conditions: read-out: Drug uptake; method in brief: as §2
[6] = Ratio of AUC in brain to plasma of Sprague-Dawley rat at 10 mg/kg, iv after 30 to 180 mins by LC-MS/MS analysis; type: ADME, organism-based; conditions: read-out: Ratio AUC
Method in brief: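 Male Sprague Dawley rats (n = 3 per time point) dosed IV at 10 mg/kg; brain and plasma taken 30, 90, 180 min after dosing and assayed by LC–MS/MS; three-point linear-segment AUCs computed; ratio = AUCbrain divided by AUCplasma.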

[7] = Plasma concentration in Sprague-Dawley rat plasma at 10 mg/kg, iv after 90 mins by LC-MS/MS analysis; type: ADME, organism-based; method in brief: as §2
[8] = AUC in Sprague-Dawley rat brain at 10 mg/kg, iv after 30 to 180 mins by LC-MS/MS analysis; type: ADME, organism-based; method in brief: as §2
[9] = Drug level in Sprague-Dawley rat brain at 10 mg/kg, iv after 30 mins by LC-MS/MS analysis; type: ADME, organism-based; conditions: read-out: Drug uptake; method in brief: as §2
[10] = Plasma concentration in Sprague-Dawley rat plasma at 10 mg/kg, iv after 30 mins by LC-MS/MS analysis; type: ADME, organism-based; method in brief: as §2
[11] = Fraction unbound in mouse brain assessed as compound level in insoluble tissue fraction at 10 uM after 1 hr by LC-MS/MS analysis; type: ADME, tissue-based; conditions: in the assay text read “soluble supernatant fraction” for “insoluble tissue fraction”; method in brief: as §1
[12] = Ratio of temozolomide AUC to compound AUC for drug level in brain of Sprague-Dawley rat; type: ADME; conditions: in vivo
U-87MG ATCC [13] = assay: Induction of DNA alkylation in human U87MG cells assessed as increase in O6-MedG formation at 10 to 100 uM after 3 hrs by LC-MS/MS analysis; type: cell-based
Method in brief: (§3)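 U87 MG cells incubated with 10 or 100 µM for 3 h at 37 °C, washed, lysed; genomic DNA isopropanol-extracted, hydrolysed 30 min at 37 °C with nuclease P1 and alkaline phosphatase (ammonium acetate/ZnCl2, pH 5.3); [H]O6-MedG internal standard added; O6-MedG peak area by LC–MS/MS.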

U-87MG ATCC [14] = assay: Induction of DNA alkylation in human U87MG cells assessed as increase in N7-MedG formation after 3 hrs by LC-MS/MS analysis; type: cell-based
[15] = Drug level in rat brain at 103 umol/kg, iv measured 3 hrs post dose by LC-MS/MS analysis; type: ADME, organism-based; conditions: in vivo
Method in brief: (§4)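 Rats (n = 1 per compound per dose) dosed IV at 10, 20 and 40 mg/kg; brain collected 3 h post dose; brain drug concentration and O6-MedG (peak area) measured by LC–MS/MS.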

U-87MG ATCC [16] = assay: Antitumor activity against human U87MG cells orthotopically xenografted in Harlan nude mouse brain assessed as increase in mouse survival at 50 umol/kg, iv administered once daily for 5 days; type: functional, organism-based
Method in brief: (§5)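 Orthotopic model: one million luciferase-expressing U87 MG cells surgically implanted into brains of female Harlan nude mice; dosing from day 26 (mean tumor 10.1 mm3), IV in 50% PEG400, once daily ×5; vehicle group dosed IV. Tumor volume by MRI, body weight and mortality tracked; survival followed to day 63, log-rank Mantel–Cox test.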

U-87MG ATCC [17] = assay: Antitumor activity against human U87MG cells orthotopically xenografted in Harlan nude mouse brain assessed as induction of slow tumor growth at 50 umol/kg, iv administered once daily for 5 days; type: functional, organism-based; method in brief: as §5
Rattus norvegicus = assay: Increase in O6-MedG formation in rat brain at 51.5 to 206 umol/kg, iv measured 3 hrs post dose by LC-MS/MS analysis; type: functional, organism-based; method in brief: as §4
[18] = Ratio of AUC in brain to plasma of Sprague-Dawley rat administered as single dose
[19] = Ratio of AUC in human brain to plasma by reversed-phase HPLC analysis
[20] = Cytotoxicity against human U87MG cells assessed as inhibition of cell growth at 100 uM after 72 hrs by MTS assay; type: functional, U-87MG ATCC; conditions: U-87 MG, read-out: GI
Method in brief: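 U87 MG cells exposed to 100 µM compound for 72 h; growth read by MTS CellTiter 96 assay; treated-cell mean growth (n = 3) divided by vehicle-treated growth (n = 3, set to 100%); SD of three replicates.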

[21] = Drug level in rat brain at 106 umol/kg, iv measured 3 hrs post dose by LC-MS/MS analysis; type: ADME, organism-based; conditions: in vivo; method in brief: as §4
U-87MG ATCC [22] = assay: Induction of DNA alkylation in human U87MG cells assessed as increase in O6-MedG formation at 10 uM after 3 hrs by LC-MS/MS analysis; type: cell-based; method in brief: as §3

| SMILES | Drug uptake [1] [%] | AUC [2] [ng·h/g] | concentration at 1.5 h [3] [ng/g] | concentration at 3 h [4] [ng/mL] | concentration at 3 h [5] [ng/g] | Kp [6] | concentration at 1.5 h [7] [ng/mL] | AUC [8] [ng·h/mL] | concentration at 0.5 h [9] [ng/g] | concentration at 0.5 h [10] [ng/mL] | fraction unbound at 1 h, 10 µM [11] | Ratio AUC [12] | Activity (U-87MG ATCC [13]) | further results |
| --- | --- | --- | --- | --- | --- | --- | --- | --- | --- | --- | --- | --- | --- | --- |
| CN1CCc2c(n(CCNC(=O)c3ncn4c(=O)n(C)nnc34)c3ccc(Cl)cc23)C1 | 11 | 386 | 162 | 43.7 | 47.5 | 1.36 | 123 | 525 | 574 | 399 | 0.11 | 10.8 | – | – |
| Nc1[nH]cnc1C(=O)N1CCc2c(n(C3CC3)c3c(Cl)cc(Cl)cc23)C1 | 1 | – | – | – | – | – | – | – | – | – | 0.01 | – | – | – |
| Cc1ccc2c(c1)c1c(n2CCNC(=O)c2ncn3c(=O)n(C)nnc23)CCN(C)C1 | – | 959 | 243 | 67.1 | 101 | 0.67 | 387 | 638 | 517 | 850 | – | 8.9 | Active | – |
| Cn1nnc2c(C(N)=O)ncn2c1=O [TEMOZOLOMIDE] | 50 | – | 2300 | 3100 | 912 | 0.34 | 6480 | – | 4210 | 12800 | 0.5 | – | Dose-dependent effect | Activity (U-87MG ATCC [14]): Active; Drug uptake [15]: Active; Activity (U-87MG ATCC [16]): Active; Activity (U-87MG ATCC [17]): Active; Activity (Rattus norvegicus): Active; Kp [18]: 35; Kp [19]: 20 |
| Cc1ccc2c(c1)c1c(n2C)CN(C(=O)c2ncn3c(=O)n(C)nnc23)CC1 | 2 | 650 | 945 | 119 | 372 | 3.79 | 256 | 2470 | 2020 | 483 | 0.02 | 2.3 | Active | inhibition of growth at 100 µM [20]: 27.3%; Drug uptake [21]: Active |
| Cn1nnc2c(C(=O)N3CCc4c(n(C5CC5)c5c(Cl)cc(Cl)cc45)C3)ncn2c1=O | 3 | 1070 | 4830 | 347 | 3570 | 10.4 | 438 | 11200 | 4950 | 531 | 0.03 | 0.5 | – | Activity (U-87MG ATCC [22]): Active |
| NC(=O)c1[nH]cnc1N | 48 | – | – | – | – | – | – | – | – | – | 0.48 | – | – | – |
| CN1CCc2c(n(CCNC(=O)c3nc[nH]c3N)c3ccc(Cl)cc23)C1 | 7 | – | – | – | – | – | – | – | – | – | 0.07 | – | – | – |
| Cc1ccc2[nH]c3c(c2c1)CN(CCNC(=O)c1ncn2c(=O)n(C)nnc12)CC3 | – | 998 | 142 | 99.2 | 32.7 | 0.75 | 302 | 750 | 1100 | 1090 | – | 7.5 | Active | – |
| Cc1ccc2c(c1)c1c(n2C)CCN(CCNC(=O)c2ncn3c(=O)n(C)nnc23)C1 | – | 4890 | 1700 | 539 | 401 | 0.82 | 2140 | 4010 | 3150 | 3630 | – | 1.4 | Active | – |
| Cc1ccc2c(c1)c1c(n2C)CN(C(=O)c2nc[nH]c2N)CC1 | 1 | – | – | – | – | – | – | – | – | – | 0.01 | – | – | – |
